# From PubChem BioAssay AID602424 (Sanford-Burnham Center for Chemical Genomics, 2012)
# The source made the active and inactive calls.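 Rule for the calls: active = IC50 at or below 20 µM; inactive = the rest.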
# Target: Glucose-6-phosphate 1-dehydrogenase (Homo sapiens) (UniProt P11413)
# Test: blockers of human G6PD activity – biochemical, fluorescence, dose response, set 4, selectivity assay for PfG6PD antimalarial inhibitor project, SAR follow-up (AID 602424)
# Conditions: recombinant human G6PD, NADPH-diaphorase-resazurin fluorescence
# Outline: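 Schedule: 90 min enzyme reaction at room temperature, in dark / Test system: human glucose-6-phosphate dehydrogenase enzyme (hG6PD) / Control set: no-substrate wells as low control / Signal: diaphorase-coupled resazurin fluorescence from NADPH, excitation 530 nm, emission 590 nm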
# Sequence of Glucose-6-phosphate 1-dehydrogenase (Homo sapiens) (P11413 whole entry, looked up): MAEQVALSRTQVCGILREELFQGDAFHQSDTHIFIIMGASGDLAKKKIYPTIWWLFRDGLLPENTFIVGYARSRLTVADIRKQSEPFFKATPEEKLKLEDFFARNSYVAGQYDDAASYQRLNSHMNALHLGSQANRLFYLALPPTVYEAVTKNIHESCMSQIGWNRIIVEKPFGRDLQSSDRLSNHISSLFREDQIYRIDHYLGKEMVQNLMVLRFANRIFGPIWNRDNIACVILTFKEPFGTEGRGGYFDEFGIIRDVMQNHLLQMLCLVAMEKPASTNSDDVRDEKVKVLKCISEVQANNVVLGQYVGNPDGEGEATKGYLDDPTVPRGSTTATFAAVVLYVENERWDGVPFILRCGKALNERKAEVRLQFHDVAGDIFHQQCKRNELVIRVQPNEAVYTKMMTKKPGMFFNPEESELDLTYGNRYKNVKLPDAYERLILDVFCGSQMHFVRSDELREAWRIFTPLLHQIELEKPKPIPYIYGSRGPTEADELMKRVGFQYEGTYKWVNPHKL
row,SMILES,IC50
1,CN1CCCCC1CNC(=O)c1ccc2c(c1)NC(=O)c1ccccc1S2 (configuration not stated),> 80 µM (inactive)
2,CCN1CCC[C@@H]1CNC(=O)c1ccc2c(c1)NC(=O)c1cccc(C)c1S2,> 80 µM (inactive)
3,O=C(NCC1CCCCN1)c1ccc2c(c1)NC(=O)c1ccccc1S2 (configuration not stated),> 80 µM (inactive)
4,CCN1CCC(NC(=O)c2ccc3c(c2)NC(=O)c2ccccc2S3)C1 (configuration not stated),> 80 µM (inactive)
5,CCCN1CCCCC1CNC(=O)c1ccc2c(c1)NC(=O)c1ccccc1S2 (configuration not stated),> 80 µM (inactive)
6,CCN1CCCCC1CNC(=O)c1ccc2c(c1)NC(=O)c1ccccc1S2 (configuration not stated),> 80 µM (inactive)
7,CCCN1CCC(NC(=O)c2ccc3c(c2)NC(=O)c2ccccc2S3)C1 (configuration not stated),> 80 µM (inactive)
8,CCN1CCC[C@@H]1CNC(=O)c1ccc2c(c1)NC(=O)c1ccccc1N2,> 80 µM (inactive)
9,CCCCCCN1CCCC1CNC(=O)c1ccc2c(c1)NC(=O)c1ccccc1S2 (configuration not stated),> 80 µM (inactive)
10,CCCCN1CCCC1CNC(=O)c1ccc2c(c1)NC(=O)c1ccccc1S2 (configuration not stated),> 80 µM (inactive)
11,CCCN1CCC[C@@H]1CNC(=O)c1ccc2c(c1)NC(=O)c1ccccc1S2,> 80 µM (inactive)
12,CN1CCCC1CNC(=O)c1ccc2c(c1)NC(=O)c1ccccc1S2 (configuration not stated),> 80 µM (inactive)
13,CCN1CCC[C@@H]1CNC(=O)c1ccc2c(c1)NC(=O)c1cc(C)ccc1S2,> 80 µM (inactive)
14,CCN1CCC[C@@H]1CNC(=O)c1ccc2c(c1)NC(=O)c1ccc(F)cc1S2,> 80 µM (inactive)
15,O=C(NC[C@H]1CCCN1)c1ccc2c(c1)NC(=O)c1ccccc1S2,> 80 µM (inactive)
16,CCN1CCC[C@@H]1CNC(=O)c1ccc2c(c1)NC(=O)c1cc(F)ccc1S2,> 80 µM (inactive)
17,CN1CCC(NC(=O)c2ccc3c(c2)NC(=O)c2ccccc2S3)C1 (configuration not stated),> 80 µM (inactive)
